Experimental data taken from article PMC5335871 (Bioorganic & medicinal chemistry letters, 2016).

Assays:
[1] = molecular target: T1, GPR35 (Homo sapiens, UniProt Q9HC97); assay type: cell-based; conditions: 10 μM Zaprinast as agonist
Procedure, shortened: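 Antagonism measured against a 10 μM Zaprinast agonist challenge in U2OS cells permanently expressing HA-GPR35a and βarr2-GFP. Concentration-effect curves for agonist-mediated receptor activation were analysed by nonlinear regression and fitted to sigmoidal dose-response curves to obtain IC50.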

[2] = molecular target: T1, GPR35; conditions: read-out: IC50, antagonism at GPR35; previously identified screening hits; cited from earlier work

T1 sequence (Q9HC97 whole entry): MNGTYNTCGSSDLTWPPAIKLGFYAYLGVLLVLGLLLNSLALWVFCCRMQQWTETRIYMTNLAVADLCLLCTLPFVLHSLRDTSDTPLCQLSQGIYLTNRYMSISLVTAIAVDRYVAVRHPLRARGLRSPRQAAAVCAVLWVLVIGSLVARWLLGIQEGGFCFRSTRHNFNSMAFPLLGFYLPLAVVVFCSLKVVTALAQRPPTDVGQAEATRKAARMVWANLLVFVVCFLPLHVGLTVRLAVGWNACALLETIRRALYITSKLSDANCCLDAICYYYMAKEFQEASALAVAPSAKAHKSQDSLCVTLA

SMILES | activity as GPR35 antagonist (in words) [1] | IC50 [2] [µM]
O=C(Nc1ccc2nc(SCc3ccc(Cl)cc3)sc2c1)c1ccccc1C(=O)N1CCCCC1 [Compound 2] | devoid of activity | –
O=C(Nc1ccc2nc(SCc3ccc(Cl)cc3)sc2c1)c1ccccc1C(=O)N1CCCC1 [Compound 3] | devoid of activity | –
O=C(Nc1ccc2nc(SCc3ccncc3)sc2c1)c1ccccc1C(=O)N1CCOCC1 [Compound 9] | inactive | –
CNC(=S)NN=Cc1c(C(=O)OC)cnn1-c1ccc(F)cc1F [Compound 13] | – | 0.16
